From ChEMBL document CHEMBL1130345, “A technetium-99m SPECT imaging agent which targets the dopamine transporter in primate brain” (J Med Chem, 1997)
Several values for one entry are separate records, joined by “and”; a condition that tells them apart may be missing. Equal values may be shown once.

Columns and labels:
[1] = target: Sodium-dependent dopamine transporter (Macaca fascicularis, UniProt Q9GJT6); experiment: Inhibition of [3H]WIN-35428 binding to dopamine transporter using of Cynomolgus monkey caudate-putamen; assay type: tissue-based
Method in brief: (§1)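 Caudate-putamen membranes (washed in 50 mM Tris-HCl pH 7.4, 3800g spins) incubated at 4 mg original wet tissue/mL with 0.3 nM [3H]WIN35,428 and 7–14 competitor concentrations in 50 mM Tris-HCl/100 mM NaCl pH 7.4, 2 h at 0–4 °C. Filtered on BSA-soaked GF/B filters, scintillation counting. Nonspecific binding defined with 30 μM (–)-cocaine. IC50 computed by EBDA; independent experiments in triplicate.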

[2] = target: Sodium-dependent serotonin transporter; experiment: Inhibition of [3H]- citalopram binding to serotonin transporter of Cynomolgus monkey caudate-putamen; assay type: tissue-based
Method in brief: as §1, with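 “1” for “0.3”, “[3H]citalopram” for “[3H]WIN35,428”, “polyethylenimine-soaked” for “BSA-soaked”, “1” for “30”, “fluoxetine.” for “(–)-cocaine.”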

Macaca fascicularis = species: Macaca fascicularis; experiment: Relative affinity for dopamine and serotonin transporters

Sequence of Sodium-dependent dopamine transporter (Q9GJT6 whole entry): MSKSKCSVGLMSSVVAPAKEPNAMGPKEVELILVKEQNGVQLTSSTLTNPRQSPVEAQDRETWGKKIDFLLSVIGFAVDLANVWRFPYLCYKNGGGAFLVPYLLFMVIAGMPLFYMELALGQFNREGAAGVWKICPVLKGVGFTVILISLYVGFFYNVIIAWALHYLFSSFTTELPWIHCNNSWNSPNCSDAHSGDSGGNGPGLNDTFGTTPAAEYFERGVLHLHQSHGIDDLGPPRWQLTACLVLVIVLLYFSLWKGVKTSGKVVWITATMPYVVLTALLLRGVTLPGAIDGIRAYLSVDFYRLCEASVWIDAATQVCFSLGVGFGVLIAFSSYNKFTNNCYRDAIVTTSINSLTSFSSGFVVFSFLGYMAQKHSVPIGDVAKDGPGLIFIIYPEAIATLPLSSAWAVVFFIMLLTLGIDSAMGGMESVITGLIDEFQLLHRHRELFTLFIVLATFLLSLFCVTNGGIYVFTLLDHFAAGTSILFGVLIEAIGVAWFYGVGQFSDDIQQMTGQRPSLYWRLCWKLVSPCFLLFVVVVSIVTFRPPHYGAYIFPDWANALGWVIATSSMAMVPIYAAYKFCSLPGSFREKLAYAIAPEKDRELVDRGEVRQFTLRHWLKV

Row | Compound | IC50 [1] | IC50 [2] | Ratio (Macaca fascicularis)
1 | [N-[2-[(3'-N'-PROPYL-3''ALPHA-(BIS(4-FLUORORPHENYL)METHOXY)TROPANE-2''BETA-CARBOXYLIC ACID METHYL ESTER)(2-MERCAPTOETHYL)AMINO]ACETYL]-2-AMINOETHANETHIOLATO]RHENIUM(V) OXIDE (DIASTEREOMERIC MIX) [listing 1 of 2 here] | 482 nM and 616 nM and 343 nM |  | 
2 | COC(=O)[C@@H]1C2CCC(C[C@@H]1OC(c1ccc(F)cc1)c1ccc(F)cc1)N2Cc1ccccc1 (stereo not given in full) |  | 4970 nM | 
3 | COC(=O)C1C(c2ccc(F)cc2)CC2CCC1N2Cc1ccccc1 (stereo not given) | 58.9 nM | 1070 nM | 18
4 | COC(=O)[C@@H]1C2CCC(C[C@@H]1OC(c1ccc(F)cc1)c1ccc(F)cc1)N2CCCc1ccccc1 (stereo not given in full) |  | 19.7 nM | 
5 | COC(=O)C1C(c2ccc(F)cc2)CC2CCC1N2CCCc1ccccc1 (stereo not given) | 1.4 nM | 133 nM | 95
6 | [N-[2-[(3'-N'-PROPYL-3''ALPHA-(BIS(4-FLUORORPHENYL)METHOXY)TROPANE-2''BETA-CARBOXYLIC ACID METHYL ESTER)(2-MERCAPTOETHYL)AMINO]ACETYL]-2-AMINOETHANETHIOLATO]RHENIUM(V) OXIDE (DIASTEREOMERIC MIX) [listing 2 of 2 here] |  |  | 90
7 | COC(=O)[C@@H]1C2CCC(C[C@@H]1OC(c1ccc(F)cc1)c1ccc(F)cc1)N2CCCCCc1ccccc1 (stereo not given in full) |  | 550 nM | 6
8 | COC(=O)C1C(c2ccc(F)cc2)CC2CCC1N2CCCCCc1ccccc1 (stereo not given) | 3.4 nM | 49.9 nM | 15
